# From ChEMBL document CHEMBL3997773, “Synthesis of C-4-Substituted Steviol Derivatives and Their Inhibitory Effects against Hepatitis B Virus” (J Nat Prod, 2016)
# Active and inactive are the calls of the source. The calls are words filed in the database; no cut-off is given here.
# Assays:
# Huh-7 [1] = assay: Decrease in IKKbeta protein expression in human HuH7 cells transfected with pHBV1.2 at 2.5 ug/ml after 2 days by immunoblot method relative to control; type: functional
# Summary of the method: (§1)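 Huh7 cells were transfected with pHBV1.2 for 2 days, then treated at 2.5, 5 or 10 μg/mL for another 2 days. Whole-cell protein was extracted with protease inhibitors. NF-κB p65/p50, phospho-p65, IKKα/β and IκBα/phospho-IκBα were detected by immunoblot. Blots are representative of three experiments.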
# [2] = Decrease in NF-kB (unknown origin) promoter activity expressed in human HuH7 cells cotransfected with pHBV1.2 at 10 ug/ml after 24 hrs by luciferase reporter gene assay; type: cell-based
# Summary of the method: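 Huh7 cells were seeded for 24 h, then cotransfected with pHBV1.2, pRLSV40 and pAP1-Luc or pNF-κB-Luc responsive-element reporter for 24 h. Cells were treated at 10 μg/mL for 24 h and lysates were assayed for luciferase. Mean ± SD, n = 3, compared with untreated cells.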
# [3] = tested on: Hepatitis B virus subtype adw2; assay: Antiviral activity against Hepatitis B virus subtype adw2 infected in human HuH7 cells cotransfected with pCMV-p65 assessed as inhibition of viral DNA replication at 10 ug/ml after 2 days by RT-PCR method; type: functional, cell-based
# Summary of the method: (§2)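 Huh7 cells were cotransfected with pHBV1.2 and, where stated, 0.5 or 2.5 μg pCMV-p65 (or empty vector) for 2 days, then treated at 10 μg/mL for 2 days. In separate wells, HBV-expressing cells received 10 μg/mL with or without anisomycin (10 μM) for 2 days. Secreted viral particles were kit-isolated and HBV DNA was measured by real-time PCR, n = 3.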
# [4] = Selectivity index, ratio of TC50 for human HepG2.2.15 cells to IC50 for Hepatitis B virus subtype adw2 infected in human HuH7 cells assessed as inhibition of viral DNA replication
# [5] = biological target: T1, NF-kappa-B inhibitor alpha (Homo sapiens) (UniProt P25963); assay: Decrease in IKBalpha phosphorylation in human HuH7 cells transfected with pHBV1.2 at 2.5 ug/ml after 2 days by immunoblot method relative to control; type: cell-based; summary of the method: as §1
# T1 sequence (whole entry): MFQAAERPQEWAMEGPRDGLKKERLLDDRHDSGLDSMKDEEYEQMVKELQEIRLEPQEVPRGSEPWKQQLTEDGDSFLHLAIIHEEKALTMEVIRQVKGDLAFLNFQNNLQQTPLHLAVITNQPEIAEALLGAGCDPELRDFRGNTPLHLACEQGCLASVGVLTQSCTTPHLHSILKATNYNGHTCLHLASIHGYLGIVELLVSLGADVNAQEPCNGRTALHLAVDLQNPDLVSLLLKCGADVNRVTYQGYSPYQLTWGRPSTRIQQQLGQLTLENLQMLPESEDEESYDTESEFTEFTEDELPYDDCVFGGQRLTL
# Huh-7 [6] = assay: Decrease in ERK1/2 protein expression in human HuH7 cells transfected with pHBV1.2 at 2.5 to 10 ug/ml after 2 days by immunoblot method
# [7] = tested on: Hepatitis B virus subtype adw2; assay: Antiviral activity against Hepatitis B virus subtype adw2 infected in human HuH7 cells assessed as inhibition of viral DNA replication at 10 ug/ml cotreated with MAPK activator anisomycin after 2 days by RT-PCR method; type: functional, cell-based; summary of the method: as §2
# [8] = Antiviral activity against Hepatitis B virus subtype adw2 infected in human HuH7 cells assessed as reduction in HBx level at 10 ug/ml after 2 days by immunoblot method relative to control; type: functional
# Summary of the method: (§3)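 Huh7 cells were transfected with pHBV1.2 (1.2-fold HBV adw2 genome) for 2 days, then exposed to 2.5, 5 or 10 μg/mL for another 2 days. Whole-cell protein was extracted with protease inhibitors. SHBs, HBcAg and HBx were detected by immunoblot, with α-tubulin for comparison.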
# [9] = Cytotoxicity against human HepG2.2.15 cells assessed as reduction in cell viability after 3 days by MTS assay; conditions: read-out: TC50
# [10] = Antiviral activity against Hepatitis B virus subtype adw2 infected in human HuH7 cells assessed as inhibition of viral DNA replication by RT-PCR method; type: functional, cell-based; conditions: Huh-7
# [11] = biological target: Transcription factor p65 (Homo sapiens) (UniProt Q04206); assay: Decrease in NF-kB p65 phosphorylation in human HuH7 cells transfected with pHBV1.2 at 10 ug/ml after 2 days by immunoblot method relative to control; type: cell-based; summary of the method: as §1
# [12] = Selectivity index, ratio of TC50 for human HepG2.2.15 cells to IC50 for Hepatitis B virus subtype adw2 infected in human HuH7 cells assessed as inhibition of HBsAg secretion
# [13] = Antiviral activity against Hepatitis B virus subtype adw2 infected in human HuH7 cells assessed as reduction in HBcAg level at 5 ug/ml after 2 days by immunoblot method relative to control; type: functional; summary of the method: as §3
# Huh-7 [14] = assay: Effect on NF-kB p50 protein expression in human HuH7 cells transfected with pHBV1.2 at 2.5 ug/ml after 2 days by immunoblot method relative to control; type: functional
# Summary of the method: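 HBV adw2 genome plasmid pHBV1.2 transfected into Huh7 for 2 days, then 2.5, 5 or 10 μg/mL for another 2 days. Whole-cell protein extracted with protease inhibitors, then SDS-PAGE immunoblot for NF-κB and MAPK pathway proteins. Blots are representative of three sets of experiments.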
# Huh-7 [15] = assay: Decrease in p38 MAPK protein expression in human HuH7 cells transfected with pHBV1.2 at 10 ug/ml after 2 days by immunoblot method relative to control
# [16] = tested on: Hepatitis B virus subtype adw2; assay: Antiviral activity against Hepatitis B virus subtype adw2 infected in human HuH7 cells assessed as inhibition of HBeAg secretion after 3 days by EIA; type: functional, cell-based
# Summary of the method: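 HBV-expressing Huh7 cells were given 2.5, 5 or 10 μg/mL for 3 days. HBsAg and HBeAg in the conditioned medium were measured by enzyme immunoassay. Mean ± SD, n = 3, compared with untreated cells.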
# Hepatitis B virus = assay: Decrease in HBV core promoter activity infected in human HuH7 cells cotransfected with pHBV1.2 at 10 ug/ml after 24 hrs by luciferase reporter gene assay; type: cell-based
# Summary of the method: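 Huh7 cells were seeded for 24 h, then cotransfected with pHBV1.2, pRLSV40 and a pGL4.17-based Core (nt 1636-1851), S (nt 3114-220), PreS (nt 2438-2855) or X (nt 1071-1357) promoter-luciferase construct for 24 h. Cells were then treated at 10 μg/mL for 24 h and lysates were assayed for luciferase. Mean ± SD, n = 3.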
# [17] = Antiviral activity against Hepatitis B virus subtype adw2 infected in human HuH7 cells assessed as inhibition of viral DNA replication at 10 ug/ml after 2 days by RT-PCR method relative to control; type: functional; conditions: Huh-7, 48 h; summary of the method: as §2
# [18] = Selectivity index, ratio of TC50 for human HepG2.2.15 cells to IC50 for Hepatitis B virus subtype adw2 infected in human HepG2.2.15 cells assessed as inhibition of HBeAg secretion
# Transcription factor p65 (Homo sapiens), sequence (Q04206 whole entry): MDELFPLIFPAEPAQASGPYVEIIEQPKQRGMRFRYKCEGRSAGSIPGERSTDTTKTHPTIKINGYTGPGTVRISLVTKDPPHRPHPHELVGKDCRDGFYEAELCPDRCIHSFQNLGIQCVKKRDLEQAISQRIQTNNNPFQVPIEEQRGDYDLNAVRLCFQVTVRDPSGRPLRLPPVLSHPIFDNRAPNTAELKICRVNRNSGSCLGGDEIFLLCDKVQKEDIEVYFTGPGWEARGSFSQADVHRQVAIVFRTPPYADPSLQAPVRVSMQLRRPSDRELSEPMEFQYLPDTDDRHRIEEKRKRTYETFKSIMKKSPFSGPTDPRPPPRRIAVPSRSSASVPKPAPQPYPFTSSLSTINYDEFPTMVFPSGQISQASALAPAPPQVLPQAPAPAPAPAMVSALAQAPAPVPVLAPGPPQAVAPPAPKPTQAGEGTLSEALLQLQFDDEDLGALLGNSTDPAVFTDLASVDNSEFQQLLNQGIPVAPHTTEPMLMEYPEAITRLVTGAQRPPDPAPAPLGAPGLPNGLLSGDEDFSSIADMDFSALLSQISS
smiles,measurement,setting,value
C=C1C[C@@]23CC[C@H]4[C@@](C)(CCC[C@@]4(C)NC(=O)NCCCC)[C@@H]2CC[C@]1(O)C3,fold change (FC),Huh-7 [1],0.99
same,Activity,[2],Active
same,inhibition,[3],inactive
same,selectivity ratio,[4],57.7
same,fold change (FC),[5],0.97
same,Activity,Huh-7 [6],Active
same,inhibition,[7],inactive
same,fold change (FC),[8],0.15
same,CC50 at 72 h,[9],972 µM
same,IC50,[10],16.9 µM
same,fold change (FC),[11],0.23
same,selectivity ratio,[12],41.4
same,fold change (FC),[13],0.81
same,fold change (FC),Huh-7 [14],1.01
same,fold change (FC),Huh-7 [15],0.33
same,inhibition,[16],Dose-dependent effect
same,Activity,Hepatitis B virus,Active
same,inhibition at 10 µg/mL,[17],38%
same,selectivity ratio,[18],47.7
